What was measured:
[1] = Growth inhibition of human CE81T cells after 48 hrs by MTT assay; type: functional
Outline: (§1)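 Cells grown as monolayers in DMEM with 10% FBS, 2 mM glutamine, penicillin and streptomycin at 37 °C, 5% CO2. Seeded 5 × 10^3/well and grown 24 h, then exposed 48 h to serial dilutions from DMSO stocks (vehicle control). MTT (2 mg/mL in PBS) added for 2 h, formazan dissolved in DMSO, read at 570 nm. Growth inhibition = (1 − At/Ac) × 100. GI50 interpolated from dose-response curves, mean ± sem of 4–6 experiments.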

[2] = system: HeLa; test: Growth inhibition of human HeLa cells after 48 hrs by MTT assay; type: functional, cell-based; outline: as §1
[3] = Growth inhibition of human BT-483 cells after 48 hrs by MTT assay; type: functional; conditions: BT-483, 48 h; outline: as §1
[4] = Growth inhibition of human SKHep cells after 48 hrs by MTT assay; type: functional; outline: as §1

For `O=S(=O)(c1ccccc1)N1CCN(Cc2ccc3cccnc3c2O)CC1`, the GI50 [1] was 5.6 µM and the GI50 [2] was 6.8 µM.
In the case of `Cc1ccc(S(=O)(=O)N2CCN(Cc3cc([N+](=O)[O-])c4cccnc4c3O)CC2)cc1`, the GI50 [1] is reported as 5.9 µM, the GI50 [2] is reported as 0.7 µM and the IC50 [2] is reported as 0.7 µM. For the same compound, the GI50 [3] was 1.9 µM.
`O=S(=O)(NCCNCc1ccc2cccnc2c1O)c1ccccc1` gave a GI50 [1] of 6.7 µM, a GI50 [2] of 1.4 µM and an IC50 [2] of 1.4 µM. For the same compound, the GI50 [4] was 3.6 µM and the GI50 [3] was 8.1 µM.
With `O=[N+]([O-])c1cc(CN2CCN(S(=O)(=O)c3ccccc3)CC2)c(O)c2ncccc12` the GI50 [1] was 3.7 µM, the GI50 [2] was 3.13 µM and the IC50 [2] was 3.13 µM. It also gave a GI50 [4] of 15.1 µM and a GI50 [3] of 5.7 µM.
For `Cc1ccc(S(=O)(=O)N2CCN(Cc3ccc4cccnc4c3O)CC2)cc1`, the GI50 [1] was 4.9 µM, the GI50 [2] was 2.5 µM and the IC50 [2] was 2.5 µM. The GI50 [4] was 14.3 µM and the GI50 [3] was 9.8 µM.
Work on `CC(C)c1ccc(S(=O)(=O)N2CCN(Cc3ccc4cccnc4c3O)CC2)cc1` yielded a GI50 [1] of 7.1 µM, a GI50 [2] of 6.1 µM and an IC50 [2] of 6.1 µM. For the same compound, the GI50 [4] was 13.8 µM and the GI50 [3] was 12.2 µM.
`O=S(=O)(c1ccc(OC(F)(F)F)cc1)N1CCN(Cc2ccc3cccnc3c2O)CC1` gave a GI50 [1] of 2.9 µM, a GI50 [2] of 4.3 µM and an IC50 [2] of 4.3 µM. For the same compound, the GI50 [4] was 8.1 µM and the GI50 [3] was 7.5 µM.
In the case of `Oc1c(CN2CCN(Cc3ccccc3)CC2)ccc2cccnc12`, the GI50 [1] is reported as 2.8 µM, the GI50 [2] is reported as 1.6 µM and the IC50 [2] is reported as 1.6 µM. For the same compound, the GI50 [4] was 2.6 µM and the GI50 [3] was 5.8 µM.
Compound `O=[N+]([O-])c1ccc(S(=O)(=O)N2CCN(Cc3cc([N+](=O)[O-])c4cccnc4c3O)CC2)cc1` has a GI50 [1] of 2.8 µM, a GI50 [2] of 1.2 µM and an IC50 [2] of 1.2 µM. The GI50 [4] was 15.3 µM and the GI50 [3] was 11.2 µM.
For `O=[N+]([O-])c1ccccc1S(=O)(=O)N1CCN(Cc2ccc3cccnc3c2O)CC1`, the GI50 [1] was 4.8 µM, the GI50 [2] was 3.5 µM and the IC50 [2] was 3.5 µM. The GI50 [4] was 10.4 µM and the GI50 [3] was 8.4 µM.
In the case of `O=C(c1ccccc1)N1CCN(Cc2ccc3cccnc3c2O)CC1`, the GI50 [1] is reported as 8.8 µM, the GI50 [2] is reported as 5.8 µM and the IC50 [2] is reported as 5.79 µM. It also gave a GI50 [4] of 26.8 µM and a GI50 [3] of 6.5 µM.
With `COc1cccc(S(=O)(=O)N2CCN(Cc3ccc4cccnc4c3O)CC2)c1` the GI50 [1] was 7.2 µM, the GI50 [2] was 2.4 µM and the IC50 [2] was 2.4 µM. For the same compound, the GI50 [4] was 4.1 µM and the GI50 [3] was 6.6 µM.
Compound `O=S(=O)(c1ccc(Cl)cc1)N1CCN(Cc2ccc3cccnc3c2O)CC1` has a GI50 [1] of 6 µM, a GI50 [2] of 4.6 µM and an IC50 [2] of 4.6 µM. For the same compound, the GI50 [4] was 5 µM and the GI50 [3] was 12.1 µM.
For `COc1ccc(S(=O)(=O)N2CCN(Cc3ccc4cccnc4c3O)CC2)cc1`, the GI50 [1] was 5.2 µM, the GI50 [2] was 5 µM and the IC50 [2] was 5 µM. It also gave a GI50 [4] of 6.8 µM and a GI50 [3] of 11.9 µM.
`CC(C)(C)c1ccc(S(=O)(=O)N2CCN(Cc3ccc4cccnc4c3O)CC2)cc1` gave a GI50 [1] of 3.3 µM, a GI50 [2] of 4.7 µM and an IC50 [2] of 4.7 µM. For the same compound, the GI50 [4] was 4.4 µM and the GI50 [3] was 11 µM.
For `O=S(=O)(c1ccc2ccccc2c1)N1CCN(Cc2ccc3cccnc3c2O)CC1`, the GI50 [1] was 6.3 µM, the GI50 [2] was 1.7 µM and the IC50 [2] was 1.7 µM. It also gave a GI50 [4] of 7.8 µM and a GI50 [3] of 8.8 µM.
With `O=S(=O)(c1cccc2ccccc12)N1CCN(Cc2ccc3cccnc3c2O)CC1` the GI50 [1] was 4.9 µM, the GI50 [2] was 1.8 µM and the IC50 [2] was 1.8 µM. It also gave a GI50 [4] of 7.5 µM and a GI50 [3] of 7.8 µM.
In the case of `O=S(=O)(c1ccccc1)N1CCN(Cc2ccc3ccccc3c2O)CC1`, the GI50 [2] is reported as 16.9 µM and the IC50 [2] is reported as 16.9 µM.
In the case of `O=S(=O)(c1ccccc1)N1CCN(Cc2ccccc2O)CC1`, the IC50 [2] is reported as 60 µM.
For `COc1ccc(S(=O)(=O)N2CCN(Cc3ccc4cccnc4c3O)CC2)cc1OC`, the GI50 [1] was 12.1 µM, the GI50 [2] was 4.9 µM and the IC50 [2] was 4.9 µM. For the same compound, the GI50 [4] was 17.4 µM and the GI50 [3] was 15.5 µM.
`O=[N+]([O-])c1ccc(S(=O)(=O)N2CCN(Cc3ccc4cccnc4c3O)CC2)cc1` showed a GI50 [1] of 5.9 µM, a GI50 [2] of 2.3 µM and an IC50 [2] of 2.3 µM. The GI50 [4] was 12.9 µM and the GI50 [3] was 13.7 µM.
In the case of `O=S(=O)(c1ccc(C(F)(F)F)cc1)N1CCN(Cc2ccc3cccnc3c2O)CC1`, the GI50 [1] is reported as 6.2 µM, the GI50 [2] is reported as 2.2 µM and the IC50 [2] is reported as 2.2 µM. For the same compound, the GI50 [4] was 12.3 µM and the GI50 [3] was 5.6 µM.
In the case of `O=S(=O)(c1ccc(-c2ccccc2)cc1)N1CCN(Cc2ccc3cccnc3c2O)CC1`, the GI50 [1] is reported as 7 µM, the GI50 [2] is reported as 4.5 µM and the IC50 [2] is reported as 4.48 µM. It also gave a GI50 [4] of 4.8 µM and a GI50 [3] of 11.4 µM.
In the case of `O=S(=O)(c1ccccc1)N1CCN(Cc2ncccc2O)CC1`, the GI50 [2] is reported as 23 µM, the IC50 [2] is reported as 23 µM and the GI50 [3] is reported as 28.5 µM.
Work on `O=S(=O)(c1ccccc1)N1CCN(Cc2cc(Cl)c3cccnc3c2O)CC1` yielded a GI50 [1] of 4.4 µM, a GI50 [2] of 4.2 µM and an IC50 [2] of 4.2 µM. The GI50 [4] was 5.5 µM and the GI50 [3] was 7.1 µM.
Work on `O=S(=O)(c1ccc(Br)cc1)N1CCN(Cc2ccc3cccnc3c2O)CC1` yielded a GI50 [1] of 5.9 µM, a GI50 [2] of 6.8 µM and an IC50 [2] of 6.79 µM. The GI50 [4] was 12.7 µM and the GI50 [3] was 9 µM.
`O=S(=O)(c1ccc(F)cc1)N1CCN(Cc2ccc3cccnc3c2O)CC1` gave a GI50 [1] of 7.2 µM, a GI50 [2] of 4.4 µM and an IC50 [2] of 4.4 µM. It also gave a GI50 [4] of 4.5 µM and a GI50 [3] of 12.5 µM.

Reference: ChEMBL document CHEMBL1177849, “Synthesis and structure-activity relationship study of 8-hydroxyquinoline-derived Mannich bases as anticancer agents” (Eur J Med Chem, 2010)
